Experimental findings from PubChem BioAssay are described below.

Unmarked numbers belong to inactive results. Results filed as inconclusive are left out. The source made the active and inactive calls.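 Rule for the calls, unless noted: active = inhibition over a set limit, the all-compound mean plus 3 SD, in both replicate runs; inconclusive = over that limit in just one replicate run; inactive = at or under that limit in both runs.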

Assay [1] is described as follows: S. cerevisiae growth inhibition in permissive medium (OD615), pilot counter-assay for S. cerevisiae lifespan shortening project, permissive growth control (AID 705;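 active = growth inhibition above 25% in both replicates, a cutoff set 3 SD above the mean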). The settings on record: OD615, 24 h, at 10 µM, active compounds read high. In short, it runs like this:
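assay system = Saccharomyces cerevisiae strain carrying genetically modified DeaD replicative-lifespan system | medium = SC raffinose/galactose permissive medium | dosing = 10 µM single dose, 0.25% DMSO | schedule = 24 h compound exposure at 30 °C after 4 h pre-growth | measured by = OD at 615 nm | read-out basis = growth inhibition from lowered OD615 after 24 h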

A short description of assay [2]: S. cerevisiae growth inhibition in restrictive medium, OD615, pilot screen, restrictive growth control, yeast lifespan reduction project (AID 706;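 active = growth inhibition above a set limit, 3 SD over mean compound inhibition, in both replicates, cut at about 43% in these data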;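 note: modified DeaD lifespan yeast strain shifted to restrictive glucose medium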). The settings on record: OD615, 48 h, at 10 µM, active compounds read high. The procedure, abridged:
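Buffer or medium: CSMM-D glucose medium. Material: genetically modified Saccharomyces cerevisiae, DeaD replicative lifespan assay strain. Times: 48 h compound exposure at 30 °C. Measured by: optical density at 615 nm.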

Assay [3] can be described thus: doxorubicin toxicity protection in MRP-1 cells – H69AR cells, CellTiter-Glo, duplicate, MRP-1 activator project, pilot screen (AID 807;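 active = viability increase at or above a cutoff of the median across tested compounds plus 3 SD, cut at about 8.5% in these data, passing the limit was not always enough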;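 note: compound pretreatment 18-22 h then 72 h combined with doxorubicin; 0% = doxorubicin alone and 100% = vehicle without doxorubicin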). The conditions noted are these: H69AR viability with doxorubicin, CellTiter-Glo luminescence; at 10 µM; active compounds read high. Background: ATP-based viability assays read luminescence as a measure of living cells.
A short description of assay [4]: viability of HCT116 without oncogenic beta-catenin – human colon tumor cells, pilot screen (AID 823;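 active = cell viability at or below a set limit in both duplicate runs, the limit being the all-compound median minus 4 SD, cut at about 23% in these data, passing the limit was not always enough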;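 note: 0% = wells killed by 20 µM Hyamine and 100% = untreated DMSO cell wells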). The settings on record: HCT116 beta-catenin knockout viability, CellTiter-Glo, 60 h; at 10 µM; active compounds read low.
The nature of assay [5]: viability of PTEN-null HCT116 cells – cell-based, HCT116 clonal line, CellTiter-Glo, pilot screen (AID 824;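 active = viability at or below 27.92% in each of two runs, the all-compound median minus 4 SD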;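 note: 0% = 20 µM Hyamine control and 100% = vehicle cell control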). The conditions noted are these: HCT116 PTEN-deleted viability, 60 h, at 10 µM, active compounds read low.
Assay [6] can be described thus: RAM pathway blockade in budding yeast – dse1pr::URA3 reporter, 5-FOA selection, pilot screen (AID 869).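 Note: 0% = DMSO wells with no growth and 100% = 10 µM 1-NA-PP1 with full growth; RAM network block rescues cells from 5-FOA so hits raise OD615 growth.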 The settings on record: S. cerevisiae dse1pr::URA3 5-FOA growth, OD615, 2 d; at 10 µM; active compounds read high; strain carries analog-sensitive mutant Cbk1 kinase.
Assay [7] can be described thus: RAM signaling pathway blockade in yeast – S. cerevisiae, Pdr1DBD-CYC8 efflux-inhibited sensitized strain, primary screen (AID 1298;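 active = RAM network inhibition above 8.4% in each of two replicates, 3 SD over the compound average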;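 note: 0% = DMSO untreated cells without growth and 100% = 10 µM 1-NA-PP1 full growth; higher means more yeast growth rescued from 5-FOA killing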). The conditions noted are these: S. cerevisiae cbk1-as DSE1-URA3 strain, 5-FOA growth OD615, 2 d; at 50 µM; active compounds read high.

As for `O=C(CSc1nnc(-c2cccnc2)n1Cc1ccco1)c1ccc(Br)cc1`, the growth inhibition in assay [1] was 1.25%; in assay [2], 32.4%. Besides, the viability increase in assay [3] was -1.99%. The values for the viability in assay [4] and in assay [5] were 79.9% and 86.8%, respectively. The inhibition in assay [6] was 0.005%. Also, the RAM network inhibition in assay [7] is 10%.
For `O=C1CC(c2ccco2)CC(O)=C1C=NCC1CCNCC1` (stereo unspecified), the values for the growth inhibition in assay [1] and in assay [2] were -17.1% and -5.49%, respectively. Also, the viability increase in assay [3] was 1.85%. For the same compound, the viability in assay [4] was 102%; in assay [5] it was 101%. Also, the inhibition in assay [6] was 0.37%. For the same compound, the RAM network inhibition in assay [7] was 3.8%.
As to `CC(C)N(Cc1ccccc1)C(=O)c1cnc2n(c1=O)CCS2`, the growth inhibition in assay [1] is -1.66%; in assay [2], -28.5%. The viability increase in assay [3] was -2.84%. Further, the viability in assay [4] was 105%; in assay [5], 98.1%. Also, the inhibition in assay [6] was 1.28%. Further, the RAM network inhibition in assay [7] is 1.59%.
Take `Oc1ccc(Br)cc1-c1nc2cnccn2c1NC1CCCC1`: the growth inhibition in assay [1] was -11.9%; in assay [2], 1.74%. The viability increase in assay [3] was -7.32%. The viability was 55.5% in assay [4] and 54.6% in assay [5]. Moreover, the inhibition in assay [6] was -0.895%. The RAM network inhibition in assay [7] is -1.71%.
`CCOC(=O)CN1CC23C=CC(O2)C(C(=O)Nc2ccc4c(c2)OCO4)C3C1=O` (stereo unspecified): the growth inhibition in assay [1] is -0.14%; in assay [2], 3.22%. Besides, the viability increase in assay [3] is -1.01%. For the same compound, the viability was 107% in assay [4] and 103% in assay [5]. Moreover, the inhibition in assay [6] was 2.71%. Moreover, the RAM network inhibition in assay [7] is 1.23%.
Turning to `COCCNC(=O)CS(=O)Cc1nc(-c2ccc(OC)cc2)oc1C` (stereo unspecified), the growth inhibition was -9.42% in assay [1] and -4.61% in assay [2]. Moreover, in assay [3], the viability increase was 0.42%. Further, the values for the viability in assay [4] and in assay [5] were 103% and 95.2%, respectively. The inhibition in assay [6] was 1.11%. The RAM network inhibition in assay [7] is 0.85%.
Turning to `C=CCOC(=O)c1[nH]c2c(c1C)C(=O)CC(c1cc(OC)c(OC)c(OC)c1)C2` (stereo unspecified), the growth inhibition was 1.75% in assay [1] and 6.24% in assay [2]. For the same compound, the viability increase in assay [3] is -0.05%. The viability in assay [4] was 53.4%; in assay [5] it was 66.7%. In addition, the inhibition in assay [6] was 3.67%. Further, the RAM network inhibition in assay [7] was 5.97%.
For `COc1cccc(Nc2cc(C)nc3nc(C)nn23)c1`, the values for the growth inhibition in assay [1] and in assay [2] were -0.125% and 4.21%, respectively. The viability increase in assay [3] was -1.69%. Moreover, the values for the viability in assay [4] and in assay [5] were 108% and 97.6%, respectively. For the same compound, the inhibition in assay [6] is 1.68%. Moreover, the RAM network inhibition in assay [7] is 2.37%.
Consider `CCSC1=N/C(=C\c2ccc(C(=O)O)cc2)C(=O)S1`, for which the growth inhibition in assay [1] is -3.9%; in assay [2], -3.52%. Also, the viability increase in assay [3] is -2.03%. The viability in assay [4] is 95.4%; in assay [5], 100%. Further, in assay [6], the inhibition was 1.83%. Further, the RAM network inhibition in assay [7] was 8.27%.
Regarding `CCCCC(CC)CNC(=O)CCS(=O)(=O)c1cccc2nonc12` (stereo unspecified), the growth inhibition was 1.79% in assay [1] and -0.105% in assay [2]. The viability increase in assay [3] was -0.88%. In addition, the viability was 92.2% in assay [4] and 91.4% in assay [5]. For the same compound, the inhibition in assay [6] is 2.17%. Moreover, the RAM network inhibition in assay [7] is 3.63%.
`COc1ccc(C2C(C(=O)NCCN3CCOCC3)c3ccccc3C(=O)N2C)cc1OC` (stereo unspecified): the results for the growth inhibition in assay [1] and in assay [2] were -2.92% and -2.97%, respectively. The viability increase in assay [3] is -0.98%. For the same compound, the figures for the viability in assay [4] and in assay [5] were 91.5% and 100%, respectively. The inhibition in assay [6] was 1.24%. For the same compound, the RAM network inhibition in assay [7] is 3.26%.
Take `O=C(Cn1cc2c(n1)CCCCC2)NCc1ccccn1`: the growth inhibition in assay [1] is -5.75%; in assay [2], -16.1%. Also, the viability increase in assay [3] was -2.27%. Moreover, the viability is 95.6% in assay [4] and 90.8% in assay [5]. Also, the inhibition in assay [6] was 3.27%. In addition, the RAM network inhibition in assay [7] is 4.15%.
On to `C=Cn1ccnc1P(=S)(c1ccc2c(c1)c1ccccc1n2CC)c1nccn1C=C`, for which the results for the growth inhibition in assay [1] and in assay [2] were -10.3% and -21.9%, respectively. Besides, the viability increase in assay [3] is -6.67%. In addition, the viability was 16.2% (active) in assay [4] and 13.8% (active) in assay [5]. In addition, the inhibition in assay [6] was 3.5%. Further, in assay [7], the RAM network inhibition was 6.54%.
On to `COc1ccc(S(=O)(=O)N2CCN(c3cccc(C)c3C)CC2)cc1`, for which the growth inhibition in assay [1] was -16.7%; in assay [2], -13.3%. In assay [3], the viability increase was 1.83%. Also, the viability in assay [4] is 97.9%; in assay [5], 90.5%. For the same compound, the inhibition in assay [6] was 1.02%. The RAM network inhibition in assay [7] is 2.58%.
Regarding `COC(=O)c1ccc(NC(=O)CSc2nnc(-c3ccncc3)n2N)cc1`, the growth inhibition in assay [1] was -4.88%; in assay [2], -14.8%. The viability increase in assay [3] is -1.74%. Further, the viability in assay [4] was 95.7%; in assay [5], 97.4%. Moreover, the inhibition in assay [6] was 0.805%. In addition, the RAM network inhibition in assay [7] was 0.26%.
As to `OCCN1CCN(Cc2cc(Br)cc(Br)c2O)CC1`, the growth inhibition in assay [1] was -18.3%; in assay [2], -14%. Also, the viability increase in assay [3] was -2.23%. For the same compound, the figures for the viability in assay [4] and in assay [5] were 92.6% and 96.3%, respectively. In assay [6], the inhibition was 2.87%. Further, in assay [7], the RAM network inhibition was -0.43%.
Consider `O=C(Nc1c(C(=O)N2CCCC2)cnn1-c1ccccc1)c1cccc(F)c1`, for which the growth inhibition in assay [1] was -7.52%; in assay [2], -1.27%. Further, the viability increase in assay [3] was -0.46%. Also, the viability was 96.7% in assay [4] and 98.9% in assay [5]. For the same compound, in assay [6], the inhibition was 0.475%. The RAM network inhibition in assay [7] is 1.02%.
With `CCOC(=O)C1Cc2ccccc2C(=O)O1` (stereo unspecified), the growth inhibition was -4.84% in assay [1] and -2.44% in assay [2]. The viability increase in assay [3] is -0.24%. For the same compound, the viability in assay [4] was 96.4%; in assay [5], 100%. Also, the inhibition in assay [6] is 0.47%. In assay [7], the RAM network inhibition is 5.42%.

By viability is commonly meant a read-out of living cells in per cent, often relative to untreated cells. A word on the inhibition: it is the drop in the measured response relative to a control, in per cent.
